Calls of active or inactive are those of the source. The calls are words filed in the database; no cut-off is given here.
What was measured:
Sus scrofa = species: Sus scrofa; assay: Inhibition of pig pancreas group 1B sPLA2 at 10 uM
Outline: (§1)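 Compound tested at 10 µM in ethanol (vehicle 1%). Enzyme preincubated 5 min at 37 °C in Tris–HCl, 1 mM CaCl₂, pH 7.5, then incubated 15 min with [³H]oleate-labelled, autoclaved E. coli CECT 101 membranes. Released radioactivity counted. Percent inhibition versus vehicle control, mean ± SEM, n = 6. Enzymes: human recombinant synovial group IIA; porcine pancreatic group IB.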

RAW264.7 [1] = assay: Inhibition of LPS-stimulated COX2 expression in mouse RAW264.7 cells by Western blot; type: functional, cell-based
Outline: (§2)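 Cells were RAW 264.7 at 1.5 × 10⁶ cells/mL, 18 h with LPS 1 µg/mL and compound at 1 or 10 µM; dexamethasone as reference. Lysis in HEPES pH 8.0 buffer with protease/phosphatase inhibitors, spin 10,000g 15 min 4 °C. COX-2 taken from total fraction, mPGES-1 from microsomal fraction. 50 µg protein per lane on SDS–15% PAGE, PVDF, polyclonal antibodies (COX-2 1/1000, mPGES-1 1/200). β-actin loading control. Bands expressed relative to LPS control. Two experiments.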

RAW264.7 [2] = assay: Inhibition of LPS-stimulated PGE2 production in mouse RAW264.7 cells after 20 hrs by radioimmunoassay; type: functional, cell-based; settings: RAW264.7, 20 h
Outline: (§3)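 Murine RAW 264.7 macrophages, 1.5 × 10⁶ cells/mL, given 1 µg/mL E. coli 0111:B4 LPS at 37 °C for 20 h with compound in ethanol (vehicle ethanol 1%). Supernatant PGE₂ measured by radioimmunoassay. Mean ± SEM, n = 6. IC₅₀ from at least four significant concentrations. ANOVA then Dunnett's t-test.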

RAW264.7 [3] = assay: Inhibition of LPS-stimulated microsomal prostaglandin E synthase 1 expression in mouse RAW264.7 cells by Western blot; type: functional, cell-based; outline: as §2
Naja naja = assay: Inhibition of Naja naja venom group 1A sPLA2 at 10 uM
Outline: (§4)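 Radiometric sPLA2 assay with membranes of E. coli CECT 101 labelled by growth with [3H]oleic acid, then autoclaved. Enzyme in Tris–HCl, 1 mM CaCl2, pH 7.5, preincubated 5 min at 37 °C with compound in ethanol (vehicle 1%), then 15 min with the labelled membranes. Released radioactivity counted. Percent inhibition versus vehicle control, mean ± SEM, n = 6.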

Apis mellifera = assay: Inhibition of bee venom group 3 sPLA2 at 10 uM; outline: as §4
RAW264.7 [4] = assay: Inhibition of LPS-stimulated PGE2 production in mouse RAW264.7 cells at 10 uM after 20 hrs by radioimmunoassay; type: functional; settings: RAW264.7, 20 h; outline: as §3
[5] = target: T1, Phospholipase A2, membrane associated (Homo sapiens) (UniProt P14555); assay: Inhibition of human synovial recombinant group 2A sPLA2 at 10 uM; outline: as §1
T1 sequence (whole entry): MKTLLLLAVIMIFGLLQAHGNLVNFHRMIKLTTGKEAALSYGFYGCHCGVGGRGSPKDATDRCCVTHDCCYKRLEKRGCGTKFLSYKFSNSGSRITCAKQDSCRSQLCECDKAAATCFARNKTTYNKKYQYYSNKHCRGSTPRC

RAW264.7 [6] = assay: Cytotoxicity against mouse RAW264.7 cells at 10 uM after 20 hrs by MTT assay; type: cell-based; settings: raw264.7, 20 h
Outline: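 RAW 264.7 macrophages (1.5 × 10⁶ cells/mL) co-incubated with 1 µg/mL E. coli 0111:B4 LPS at 37 °C for 20 h, compound added in ethanol (ethanol alone as control). Viability read by mitochondrial reduction of MTT to formazan.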

RAW264.7 [7] = assay: Inhibition of LPS-stimulated COX2 expression in mouse RAW264.7 cells at 10 uM by Western blot; type: functional, cell-based; outline: as §2
RAW264.7 [8] = assay: Inhibition of LPS-stimulated microsomal prostaglandin E synthase 1 expression at 10 uM in mouse RAW264.7 cells by Western blot; type: functional, cell-based; outline: as §2

SMILES | inhibition (Sus scrofa) [%] | Activity (RAW264.7 [1]) | IC50 (RAW264.7 [2]) [µM] | Activity (RAW264.7 [3]) | inhibition (Naja naja) [%] | inhibition (Apis mellifera) [%] | inhibition at 10 µM (RAW264.7 [4]) [%] | inhibition [5] [%] | Cytotoxicity (RAW264.7 [6]) [%] | Activity (RAW264.7 [7]) | Activity (RAW264.7 [8])
CCCCc1ccc(C2=C(c3ccc(-c4ccc(CCCC)cc4)cc3)C(O)OC2=O)cc1 (stereo not drawn) | 0 | inactive | 4.59 | Dose-dependent effect | 2.6 | 2.8 | 58.7 | 4.4 | 0 | – | –
O=C1OC(O)C(c2cccc(-c3ccc(Oc4ccccc4)cc3)c2)=C1c1cccc(-c2ccc(Oc3ccccc3)cc2)c1 (stereo not drawn) | 10.2 | – | – | – | 16.6 | 6 | 22.2 | 10.6 | 0 | – | –
CCCCc1ccc(-c2ccc(C3=C(Br)C(=O)OC3O)cc2)cc1 (stereo not drawn) | 0 | inactive | 2.24 | Dose-dependent effect | 0 | 3.5 | 62.2 | 0 | 5.5 | – | –
O=C1OC(O)C(c2cccc(-c3ccc4ccccc4c3)c2)=C1Br (stereo not drawn) | 0 | – | – | – | 0 | 0 | 66.8 | 0 | 18.6 | – | –
O=C1OC(O)C(c2ccc(-c3ccc(-c4ccccc4)cc3)cc2)=C1Br (stereo not drawn) | 0 | inactive | 3.61 | Dose-dependent effect | 0 | 0 | 73.1 | 12.1 | 1.2 | – | –
O=C1OC(O)C(c2cccc(-c3csc4ccccc34)c2)=C1Br (stereo not drawn) | 28.6 | – | – | – | 11.7 | 13.9 | 33.6 | 30 | 0 | – | –
O=C1OC(O)C(c2csc3ccccc23)=C1Br (stereo not drawn) | – | – | 1.8 | – | – | – | 72.2 | – | 0 | – | –
O=C1OC(O)C(c2cccc(-c3csc4ccccc34)c2)=C1c1cccc(-c2csc3ccccc23)c1 (stereo not drawn) | 8.3 | inactive | 3.23 | Dose-dependent effect | 3.6 | 4 | 69.2 | 2.4 | 4.1 | – | –
CCc1c(CC(N)=O)c2cc(OCCCP(=O)(O)O)ccc2n1Cc1ccccc1 | 36.9 | – | – | – | 7.9 | 2.4 | – | 96.3 | – | – | –
C[C@@H]1C[C@H]2[C@@H]3CCC4=CC(=O)C=C[C@]4(C)[C@@]3(F)[C@@H](O)C[C@]2(C)[C@@]1(O)C(=O)CO | – | – | – | – | – | – | – | – | – | Active | Active
O=C1OC(O)C(c2cccc(-c3ccc4ccccc4c3)c2)=C1c1ccc2ccccc2c1 (stereo not drawn) | 0 | inactive | 0.84 | Dose-dependent effect | 2 | 2.8 | 79.6 | 14.8 | 8.6 | – | –
O=C1OC(O)C(c2cccc(-c3ccc(Oc4ccccc4)cc3)c2)=C1Br (stereo not drawn) | 0 | – | – | – | 5.8 | 5.3 | 51 | 2.4 | 0 | – | –

— ChEMBL document CHEMBL1144230, “Development of a second generation of inhibitors of microsomal prostaglandin E synthase 1 expression bearing the gamma-hydroxybutenolide scaffold” (Bioorg Med Chem, 2008)
